ChEMBL document CHEMBL1125534, “Omega-[(omega-arylalkyl)aryl]alkanoic acids: a new class of specific LTA4 hydrolase inhibitors” (J Med Chem, 1992)

Tests used:
[1] = Inhibition of LTB4 biosynthesis by porcine leukocytes at LTA4 hydrolase level at a concentration of 2*10e-5 M; format: functional, Sus scrofa
Method in brief: (§1)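 Porcine leukocyte homogenate (cells at 10⁸/mL, sonicated) with CaCl₂ and ATP each at 2 mmol/L final. Preincubated 3 min at 25 °C with inhibitor (in ethanol or PBS) plus 5,8,11,14-[…] acid 4 μmol/L final to block 12-LO. Then incubated 5 min at 37 °C with [1-¹⁴C]arachidonic acid. LTB₄ and 6-trans-isomers separated by HPLC with radioactivity detection. Mean of ≥3 experiments.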

[2] = system: Leukotriene A-4 hydrolase (Sus scrofa); assay: Inhibition of LTA4 hydrolase mediated LTB4 biosynthesis by porcine leukocytes at 2*10e-5M
[3] = Evaluated for the inhibitory activity against Leukotriene A4 hydrolase; design: species or system Sus scrofa; method in brief: as §1
[4] = system: Leukotriene A-4 hydrolase (Sus scrofa); assay: Inhibitory activity against Leukotriene A4 hydrolase at 100 mg/kg (po) in rat plasma extracts
[5] = system: Leukotriene A-4 hydrolase (Sus scrofa); assay: Inhibitory activity against Leukotriene A4 hydrolase at 5 mg/kg (po) in rat plasma extracts
[6] = system: Leukotriene A-4 hydrolase (Sus scrofa); assay: Inhibitory activity against Leukotriene A4 hydrolase at 30 mg/kg (po) in rat plasma extracts
[7] = system: Leukotriene A-4 hydrolase (Sus scrofa); assay: Inhibitory activity Leukotriene A4 hydrolase at 5 mg/kg (po) in rat plasma
[8] = system: Leukotriene A-4 hydrolase (Sus scrofa); assay: Inhibitory activity against Leukotriene A4 hydrolase at 100 mg/kg (po) in rat plasma

Structure (SMILES)	Inhibition [1]	inhibition [2]	IC50 [3]	further results
NC(=O)CCCCCCc1ccc(CCCc2ccccc2)s1	0%	–	–	–
O=C(O)CCCCCCc1ccc(Cc2cccc3ccccc23)cc1	0%	–	–	–
N#CCCCCCCc1ccc(CCCc2ccccc2)s1	0%	–	–	–
O=C(O)CCCCCC(=O)c1ccc(CCCc2ccccc2)cc1	27%	–	–	–
NC(=O)Nc1ccc(Cc2ccc(CCCCCCC(=O)O)cc2)cc1	–	100%	1.7 µM	–
O=C(O)CCCCCCc1ccc(CCc2ccccc2)cc1	–	43%	30 µM	–
O=C(O)CCCCCc1ccc(CCCc2ccccc2)cc1	43%	–	–	–
O=C(O)CCCCCCc1ccc(Cc2ccc(Cl)cc2)cc1	–	73%	7.2 µM	inhibition [4]: 7%; inhibition [5]: 22%
O=C(O)CCCCCCc1ccc(Cc2ccncc2)cc1	43%	–	–	–
O=C(O)CCCNC(=O)Cc1ccc(CCCc2ccccc2)s1	12%	–	–	–
O=C(O)CCCCCCc1ccc(CCCc2cccc(Cl)c2)s1	45%	–	–	–
CC(C)(C)c1ccc(Cc2ccc(CCCCCCC(=O)O)cc2)cc1	0%	–	–	–
O=C(O)CCCCC[S+]([O-])c1ccc(CCCc2ccccc2)s1 (configuration not stated)	0%	–	–	–
O=C(O)CCCCCCCc1ccc(CCCc2ccccc2)cc1	45%	–	–	–
O=C(O)CCCCCCc1ccc(Cc2cnc3ccccc3c2)cc1	–	85%	5 µM	inhibition [4]: 27%; inhibition [6]: 19%; inhibition [5]: 27%
O=C(O)CCCCCCc1ccc(CCCc2ccc(Cl)cc2)s1	63%	–	–	–
CC(C)(CCCCCc1ccc(CCCc2ccccc2)s1)C(=O)O	46%	–	–	–
O=C(O)CNC(=O)CCCc1ccc(CCCc2ccccc2)s1	53%	–	–	–
O=C([O-])CCCCc1ccc(CCCc2ccccc2)s1.[Na+]	0%	–	–	–
O=C(O)CCCCCCc1ccc(Cc2ccc([N+](=O)[O-])cc2)cc1	–	53%	72.5 µM	–
O=C(O)CCCCCCc1ccc(Cc2ccccn2)cc1	–	76%	7.7 µM	–

Structure (SMILES)	Inhibition [1]	inhibition [2]	IC50 [3]	further results
O=C([O-])CCCCc1ccc(CCCc2ccccc2)cc1.[Na+]	35%	–	–	–
O=C(O)CCCCCCc1ccc(CCCc2ccc(O)cc2)s1	69%	–	–	–
O=C(O)CCCCCCc1ccc(CCCc2ccccc2)cc1	–	76%	3.4 µM	inhibition [6]: 15%
O=C([O-])CCCCCCc1ccc(CCCCc2ccccc2)s1.[Na+]	0%	–	–	–
O=C(O)CCCCCCc1ccc(CCc2ccccc2)s1	–	86%	3.5 µM	–
c1ccc(CCCc2ccc(CCCCCCC3N=NN=N3)s2)cc1	29%	–	–	–
O=C(O)CCCCCCc1ccc(Cc2cccnc2)cc1	65%	–	–	–
O=C(O)CCCCCSc1ccc(Cc2ccccc2)cc1	–	82%	9.1 µM	–
O=C(O)CCCC(=O)NCc1ccc(CCCc2ccccc2)s1	38%	–	–	–
O=C([O-])CCCCCCCc1ccc(CCCc2ccccc2)s1.[Na+]	0%	–	–	–
O=C(O)CCCCCC(=O)c1ccc(CCCc2ccccc2)s1	66%	–	–	–
O=C(O)COCCCCc1ccc(CCCc2ccccc2)s1	–	90%	1.5 µM	inhibition [4]: 73%; inhibition [7]: 40%; inhibition [6]: 54%
COc1ccc(CCCc2ccc(SCCCCCC(=O)O)cc2)cc1	35%	–	–	–
O=C(O)CCCCCCc1ccc(Cc2ccc(O)cc2)cc1	56%	–	–	–
CS(=O)(=O)Nc1ccc(Cc2ccc(CCCCCCC(=O)O)cc2)cc1	0%	–	–	–
O=C(O)CCCCCS(=O)(=O)c1ccc(CCCc2ccccc2)s1	0%	–	–	–
O=C(O)CCCCCCc1ccc(Cc2ccccc2Cl)cc1	0%	–	–	–
COc1ccc(CCCc2ccc(CCCCCCC(=O)O)s2)cc1	–	80%	9.7 µM	–
O=C(O)CCCCCCc1ccc(CCCc2ccccc2)s1	–	–	2.9 µM	inhibition [6]: 44%; inhibition [5]: 0%; inhibition [8]: 82%
O=C(O)CCCCCCc1ccc(Cc2ccc3ccccc3c2)cc1	22%	–	–	–
O=C(O)CCCCCc1ccc(CCCc2ccccc2)s1	61%	–	–	–

Structure (SMILES)	Inhibition [1]	inhibition [2]	IC50 [3]	further results
O=C(O)CCCCCCc1ccc(Cc2ccccc2)s1	–	51%	15 µM	–
O=C(O)CCCCCSc1ccc(CCCc2ccccc2)s1	–	79%	2.8 µM	inhibition [4]: 19%; inhibition [6]: 19%; inhibition [5]: 4%
Nc1ccc(Cc2ccc(CCCCCCC(=O)O)cc2)cc1	–	89%	0.9 µM	inhibition [4]: 31%; inhibition [5]: 29%
CNc1ccc(Cc2ccc(CCCCCCC(=O)O)cc2)cc1	78%	–	–	–
O=C(O)CCCCCCc1ccc(Cc2ccc3ccccc3n2)cc1	48%	–	–	–
O=C(O)CCCCCCc1ccc(Cc2ccnc3ccccc23)cc1	0%	–	–	–
O=C(O)CCCCCCc1ccc(Cc2ccccc2)cc1	–	79%	3 µM	–
O=C(O)CCCCCCc1ccc(Cc2ccc(C(F)(F)F)cc2)cc1	–	19%	188 µM	–
CN(C)c1ccc(Cc2ccc(CCCCCCC(=O)O)cc2)cc1	29%	–	–	–
O=C(O)CCCC(O)CCc1ccc(CCCc2ccccc2)s1 (configuration not stated)	–	73%	6.2 µM	–
O=C(O)CCCCCSc1ccc(CCCc2ccccc2)cc1	–	74%	6.2 µM	inhibition [4]: 12%; inhibition [6]: 20%
O=C(O)CCCCCS(=O)(=O)c1ccc(Cc2ccccc2)cc1	2%	–	–	–
COC(=O)COCCCCc1ccc(CCCc2ccccc2)s1	66%	–	–	–
COc1ccc(Cc2ccc(CCCCCCC(=O)O)cc2)cc1	–	69%	9.2 µM	–
O=C(O)CCCC(=O)CCc1ccc(CCCc2ccccc2)s1	–	82%	6.3 µM	–
O=C(O)CCCCCCc1ccc(-c2ccccc2)cc1	41%	–	–	–
O=C(O)CCCCCOc1ccc(Cc2ccccc2)cc1	69%	–	–	–
CC(=O)Nc1ccc(Cc2ccc(CCCCCCC(=O)O)cc2)cc1	41%	–	–	–
Cc1ccc(Cc2ccc(CCCCCCC(=O)O)cc2)cc1	–	63%	21.1 µM	–
O=C(O)CCCCCCc1ccc(-c2ccccc2)s1	67%	–	–	–
